Data: ChEMBL document CHEMBL3392964, “Design, synthesis, and evaluation of novel imidazo[1,2-a][1,3,5]triazines and their derivatives as focal adhesion kinase inhibitors with antitumor activity” (J Med Chem, 2015)
Calls of active or inactive are those of the source. No cut-off for these calls is given here.

Columns and labels:
[1] = Cell cycle arrest in human U87MG cells assessed as accumulation at S phase at 3 uM after 24 hrs by propidium iodide staining-based flow cytometry (reference value: 16%); assay type: functional; settings: U-87MG ATCC
Method in brief: (§1)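 Cells plated at 10^5 per well, left overnight, then exposed 24 h to compound or vehicle; stained 15 min at 37 °C with propidium iodide/Triton buffer; DNA content by flow cytometry, phase distribution fitted by Dean–Jett–Fox; HCT-116 at 0.3–0.5 μM, U87-MG at 0.3–3 μM; significance by unpaired Student's t test; one representative experiment.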

U-87MG ATCC = assay: (§2) Inhibition of colony formation in human U87MG cells after 2 weeks by crystal violet staining-based assay; assay type: functional, cell-based
Method in brief: (§3)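 Seeding: 250 cells per well for HCT-116, 300 for U87MG, MDA-MB-231 and PC-3; incubated overnight, then exposed to a range of concentrations for 2 weeks. Fixed in 4% paraformaldehyde 30 min at room temperature, stained with 0.1% crystal violet. Colonies over 50 cells counted; colony formation rate calculated; IC50 by nonlinear regression.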

[2] = as §2; assay type: functional, cell-based, U-87MG ATCC; settings: U-87 MG, 336 h; method in brief: as §3
[3] = Antiproliferative activity against human U87MG cells after 48 hrs by WST-1 assay; assay type: functional, cell-based, U-87MG ATCC; settings: U-87 MG
Method in brief: (§4)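 Exponentially growing cells in DMEM/10% FBS seeded at 5 × 10^3 per well, left overnight, then exposed 48 h to compounds diluted from DMSO; WST-1 added for 2 h, absorbance at 450 nm (reference 620 nm); viability as ratio to DMSO controls; three independent experiments, triplicate points; IC50 by nonlinear regression (log inhibitor vs normalized response, variable slope).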

Focal adhesion kinase 1 [4] = biological target: T1, Focal adhesion kinase 1 (Homo sapiens, UniProt Q05397); assay: Inhibition of FAK phosphorylation at tyrosine 397 in human U87MG cells after 48 hrs by FACEFAK ELISA; assay type: cell-based; settings: U-87MG ATCC
T1 sequence (Q05397 2-1052 limits assumed): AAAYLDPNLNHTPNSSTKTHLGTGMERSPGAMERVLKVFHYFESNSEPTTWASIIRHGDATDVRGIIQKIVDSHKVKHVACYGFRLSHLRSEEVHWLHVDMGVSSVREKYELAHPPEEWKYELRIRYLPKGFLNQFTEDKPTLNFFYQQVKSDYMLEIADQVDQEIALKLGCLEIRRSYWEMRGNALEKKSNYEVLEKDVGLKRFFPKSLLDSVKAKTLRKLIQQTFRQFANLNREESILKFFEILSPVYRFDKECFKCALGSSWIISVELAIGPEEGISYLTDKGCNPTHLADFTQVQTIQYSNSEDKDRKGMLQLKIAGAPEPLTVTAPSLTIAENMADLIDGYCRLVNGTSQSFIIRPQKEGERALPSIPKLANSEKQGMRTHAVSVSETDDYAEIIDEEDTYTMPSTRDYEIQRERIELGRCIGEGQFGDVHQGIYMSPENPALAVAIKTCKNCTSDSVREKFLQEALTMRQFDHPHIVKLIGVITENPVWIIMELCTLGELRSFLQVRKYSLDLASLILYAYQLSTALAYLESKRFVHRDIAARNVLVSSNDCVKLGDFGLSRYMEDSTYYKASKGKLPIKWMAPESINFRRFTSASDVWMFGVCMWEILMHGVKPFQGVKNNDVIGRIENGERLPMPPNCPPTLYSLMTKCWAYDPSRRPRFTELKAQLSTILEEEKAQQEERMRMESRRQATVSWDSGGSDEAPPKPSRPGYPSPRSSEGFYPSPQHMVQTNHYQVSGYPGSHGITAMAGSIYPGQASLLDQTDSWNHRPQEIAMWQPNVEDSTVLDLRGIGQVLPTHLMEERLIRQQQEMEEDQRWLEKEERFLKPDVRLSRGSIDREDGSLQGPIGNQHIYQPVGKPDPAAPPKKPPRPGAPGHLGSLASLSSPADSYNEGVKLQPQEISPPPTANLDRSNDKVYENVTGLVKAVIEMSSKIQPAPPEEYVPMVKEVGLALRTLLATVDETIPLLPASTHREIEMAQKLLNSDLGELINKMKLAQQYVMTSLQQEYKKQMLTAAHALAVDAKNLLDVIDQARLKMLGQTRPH
Method in brief: (§5)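 Cells in DMEM with 10% FBS, 3 × 10^3 per well, treated 48 h at 0.1, 1 and 10 μM. Fixed in 4% formaldehyde; antibodies to pTyr397-FAK or total FAK, HRP secondary, read at 450 nm. Crystal violet cell count at 595 nm. Phospho-FAK normalised to total FAK and cell number; fold decrease versus control, triplicate readings, three independent experiments.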

HCT-116 [5] = assay: (§6) Inhibition of colony formation in human HCT116 cells after 2 weeks by crystal violet staining-based assay; assay type: functional, cell-based; method in brief: as §3
[6] = as §6; assay type: functional, cell-based; settings: HCT-116, 336 h; method in brief: as §3
U-87 MG [7] = assay: Reduction of cell adherence in human U87MG cells at 3 uM after 30 mins by toluidine blue staining-based […]; assay type: functional, U-87MG ATCC; set-up: scale not given: the % may be the effect or the level left
Method in brief: (§7)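 U87-MG cells grown in 10% serum, trypsinised, diluted to 100 000 cells/mL in 10% serum medium, then treated 30 min with compound or DMSO. 20 000 cells per well allowed to attach 1 h. Fixed in 4% paraformaldehyde 30 min, stained with 0.1% toluidine blue in 4% PFA 30 min, washed, OD read at 620 nm for attached cells.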

U-87 MG [8] = assay: Induction of apoptosis in human U87MG cells assessed as early apoptotic cells at 3 uM after 24 hrs by Annexin V-PE/7-AAD staining-based FACS analysis (reference value: 0.691%); assay type: functional, U-87MG ATCC
HCT-116 [9] = assay: Induction of apoptosis in human HCT116 cells assessed as viable cells at 0.5 uM after 24 hrs by Annexin V-PE/7-AAD staining-based FACS analysis (reference value: 93.2%); assay type: functional; settings: HCT-116, 24 h, read-out: Activity
Focal adhesion kinase 1 [10] = biological target: T1, Focal adhesion kinase 1; assay: Inhibition of FAK phosphorylation at tyrosine 397 in human HCT116 cells after 48 hrs by FACEFAK ELISA; assay type: cell-based; settings: HCT-116; method in brief: as §5
[11] = Cell cycle arrest in human U87MG cells assessed as accumulation at G2/M phase at 3 uM after 24 hrs by propidium iodide staining-based flow cytometry (reference value: 20%); assay type: functional; settings: U-87MG ATCC; method in brief: as §1
MDA-MB-231 [12] = assay: Inhibition of colony formation in human MDA-MB-231 cells after 2 weeks by crystal violet staining-based assay; assay type: functional, cell-based; method in brief: as §3
[13] = Cell cycle arrest in human HCT116 cells at < 0.5 uM after 24 hrs by propidium iodide staining-based flow cytometry; assay type: functional; settings: HCT-116; method in brief: as §1
HCT-116 [14] = assay: Induction of apoptosis in human HCT116 cells at < 0.5 uM after 24 hrs by Annexin V-PE/7-AAD staining-based FACS analysis; assay type: functional, cell-based
MDA-MB-231 [15] = assay: Antiproliferative activity against human MDA-MB-231 cells after 48 hrs by WST-1 assay; assay type: functional, cell-based; settings: MDA-MB-231, 48 h; method in brief: as §4
HCT-116 [16] = assay: Induction of apoptosis in human HCT116 cells assessed as necrotic cells at 0.5 uM after 24 hrs by Annexin V-PE/7-AAD staining-based FACS analysis (reference value: 0.885%); assay type: functional
U-87 MG [17] = assay: Induction of apoptosis in human U87MG cells assessed as late apoptotic cells at 3 uM after 24 hrs by Annexin V-PE/7-AAD staining-based FACS analysis (reference value: 1.59%); assay type: functional, U-87MG ATCC
Focal adhesion kinase 1 [18] = biological target: T1, Focal adhesion kinase 1; assay: Inhibition of FAK phosphorylation at tyrosine 397 in human PC3 cells after 48 hrs by FACEFAK ELISA; assay type: cell-based; settings: PC-3; method in brief: as §5
[19] = Cell cycle arrest in human HCT116 cells assessed as accumulation at S phase at 0.5 uM after 24 hrs by propidium iodide staining-based flow cytometry (reference value: 17.7%); assay type: functional; settings: HCT-116; method in brief: as §1
[20] = Antiproliferative activity against human PC3 cells after 48 hrs by WST-1 assay; assay type: functional, cell-based; settings: PC-3, 48 h; method in brief: as §4
[21] = Antiproliferative activity against human HCT116 cells after 48 hrs by WST-1 assay; assay type: functional, cell-based; settings: HCT-116, 48 h; method in brief: as §4
[22] = Antiinvasive activity in human U87MG cells after 24 hrs by matrigel assay; assay type: functional, U-87MG ATCC
Method in brief: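 U-87MG pre-exposed 24 h to compound or DMSO in 3% FBS, then 4 × 10^4 cells seeded in upper chamber of impedance-based CIM-16 plate (8 μm pore membrane) coated with Matrigel/collagen; lower chamber 10% FBS; cell index monitored at 37 °C, 5% CO2 for 12 h; slope (1/h) over set interval, DMSO slope set to 100; duplicate wells, repeated twice.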

U-87 MG [23] = assay: Induction of apoptosis in human U87MG cells assessed as viable cells at 3 uM after 24 hrs by Annexin V-PE/7-AAD staining-based FACS analysis (reference value: 96.7%); assay type: functional, U-87MG ATCC; settings: read-out: Activity
PC-3 = assay: (§8) Inhibition of colony formation in human PC3 cells after 2 weeks by crystal violet staining-based assay; assay type: functional, cell-based; method in brief: as §3
[24] = as §8; assay type: functional, cell-based; settings: PC-3, 336 h; method in brief: as §3
Focal adhesion kinase 1 [25] = biological target: T1, Focal adhesion kinase 1; assay: Inhibition of FAK phosphorylation at tyrosine 397 in human MDA-MB-231 cells after 48 hrs by FACEFAK ELISA; assay type: cell-based; method in brief: as §5
[26] = Cell cycle arrest in human U87MG cells assessed as accumulation at G0/G1 phase at 3 uM after 24 hrs by propidium iodide staining-based flow cytometry (reference value: 61.7%); assay type: functional; settings: U-87MG ATCC; method in brief: as §1
[27] = biological target: Protein-tyrosine kinase 2-beta (Homo sapiens) (UniProt Q14289); assay: Inhibition of human recombinant Pyk2 using poly[Glu:Tyr] as substrate at 1 uM by [gamma-33P]ATP-based assay
Protein-tyrosine kinase 2-beta (Homo sapiens), sequence (Q14289 whole entry, looked up): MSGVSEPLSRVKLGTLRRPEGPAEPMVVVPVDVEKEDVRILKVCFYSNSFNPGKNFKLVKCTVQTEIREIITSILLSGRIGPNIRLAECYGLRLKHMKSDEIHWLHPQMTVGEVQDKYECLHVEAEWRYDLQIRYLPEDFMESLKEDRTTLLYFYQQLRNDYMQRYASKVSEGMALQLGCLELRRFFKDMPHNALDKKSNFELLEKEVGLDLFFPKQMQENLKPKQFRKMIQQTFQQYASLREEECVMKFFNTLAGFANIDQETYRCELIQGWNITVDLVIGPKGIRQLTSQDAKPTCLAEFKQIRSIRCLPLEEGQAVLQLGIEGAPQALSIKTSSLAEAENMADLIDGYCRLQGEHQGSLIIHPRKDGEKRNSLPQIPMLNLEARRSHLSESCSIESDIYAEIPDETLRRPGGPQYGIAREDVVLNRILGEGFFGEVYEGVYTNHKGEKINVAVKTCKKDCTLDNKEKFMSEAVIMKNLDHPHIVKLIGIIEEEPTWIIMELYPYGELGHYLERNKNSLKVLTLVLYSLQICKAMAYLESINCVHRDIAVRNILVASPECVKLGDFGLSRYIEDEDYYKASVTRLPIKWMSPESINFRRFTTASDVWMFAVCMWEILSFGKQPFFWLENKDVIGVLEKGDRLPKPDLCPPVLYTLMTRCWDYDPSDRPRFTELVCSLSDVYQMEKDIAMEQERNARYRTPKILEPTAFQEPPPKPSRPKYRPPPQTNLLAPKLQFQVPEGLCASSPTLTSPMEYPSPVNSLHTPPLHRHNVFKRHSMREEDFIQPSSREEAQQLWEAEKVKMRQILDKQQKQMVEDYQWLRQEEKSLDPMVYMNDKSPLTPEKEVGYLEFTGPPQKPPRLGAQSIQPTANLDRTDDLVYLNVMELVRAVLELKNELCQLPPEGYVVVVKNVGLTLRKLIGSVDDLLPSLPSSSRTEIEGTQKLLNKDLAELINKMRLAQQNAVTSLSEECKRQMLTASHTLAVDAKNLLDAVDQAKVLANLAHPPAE
Method in brief: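 Radioactive kinase assay with [γ33P]ATP and human recombinant kinase, compound tested at 1 μM.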

U-87 MG [28] = assay: Reduction of cell adherence in human U87MG cells after 30 mins by toluidine blue staining-based […]; assay type: functional; settings: U-87MG ATCC; method in brief: as §7

SMILES: C=COC(=O)NCc1ccc(Nc2nc(Nc3ccccc3C(=O)NC)n3ccnc3n2)cc1
- Activity [1]: 5.08%
- inhibition (U-87MG ATCC): Dose-dependent effect
- IC50 [2]: 420 nM
- IC50 [3]: 2890 nM
- inhibition (Focal adhesion kinase 1 [4]): Dose-dependent effect
- inhibition (HCT-116 [5]): Dose-dependent effect
- IC50 [6]: 130 nM
- Activity (U-87 MG [7]): 50%
- Activity (U-87 MG [8]): 0.756%
- viability at 0.5 µM (HCT-116 [9]): 62.9%
- inhibition (Focal adhesion kinase 1 [10]): Dose-dependent effect
- Activity [11]: 58.8%
- inhibition (MDA-MB-231 [12]): Dose-dependent effect
- IC50 (MDA-MB-231 [12]; MDA-MB-231, 336 h): 140 nM
- Activity [13]: Active
- Activity (HCT-116 [14]): Active
- IC50 (MDA-MB-231 [15]): 800 nM
- Activity (HCT-116 [16]): 7.77%
- Activity (U-87 MG [17]): 0.997%
- inhibition (Focal adhesion kinase 1 [18]): Dose-dependent effect
- Activity [19]: 11.6%
- IC50 [20]: 290 nM
- IC50 [21]: 520 nM
- Activity [22]: 50%
- viability at 3 µM (U-87 MG [23]): 97.4%
- inhibition (PC-3): Dose-dependent effect
- IC50 [24]: 630 nM
- inhibition (Focal adhesion kinase 1 [25]): Dose-dependent effect
- Activity [26]: 34.3%
- inhibition [27]: inactive
- Activity (U-87 MG [28]): Dose-dependent effect
